m5-HT2A agonist – agonists of mouse serotonin 5-HT2A receptor (HTR2A); CHO-K1 mHTR2A beta-arrestin complementation, luminescence; percent of 30 µM serotonin response; activation, % at 7.6 µM; 360,000 compounds, 0.66% hits;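 active means activation above a run cutoff, the mean activation of all tested compounds plus 3 SD, cut at about 14% in these data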;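 further: 0% = plate median of compound wells and 100% = 30 µM serotonin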
CXCR6 block – CXCR6 (human) receptor inhibition; 360,000 compounds, 0.36% hits; O00574; inhibition, % at 20 µM; CHO-K1 PathHunter CXCR6 beta-arrestin, luminescence; in the data active means inhibition above about 34%, passing the limit was not always enough;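 further: antagonist mode with CXCL16 agonist at 10 nM final; 0% = 10 nM CXCL16 with DMSO and 100% = unstimulated wells without agonist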
Target sequence (O00574 whole entry, looked up): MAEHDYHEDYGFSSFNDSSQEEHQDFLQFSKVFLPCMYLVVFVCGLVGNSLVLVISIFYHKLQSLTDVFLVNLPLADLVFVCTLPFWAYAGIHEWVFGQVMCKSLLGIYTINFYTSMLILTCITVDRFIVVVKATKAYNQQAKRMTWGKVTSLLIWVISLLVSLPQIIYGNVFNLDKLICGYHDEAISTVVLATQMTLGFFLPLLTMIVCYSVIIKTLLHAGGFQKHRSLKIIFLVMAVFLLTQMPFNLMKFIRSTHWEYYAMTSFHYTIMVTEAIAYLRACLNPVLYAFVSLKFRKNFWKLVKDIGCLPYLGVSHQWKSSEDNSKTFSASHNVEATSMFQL
CCR6 antag – blocks CCL20-driven beta-arrestin recruitment at human CCR6. CHO-K1 CCR6 PathHunter beta-arrestin, luminescence, CCL20-stimulated. P51684. AID 493098. inhibition, % at 20 µM. 340,000 compounds, 0.49% hits;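 active means compounds whose inhibition of the agonist-driven luminescence signal at 20 µM reaches about 50%, limit read from the data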;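 further: cells stimulated with CCL20 at 14 nM final; plate controls were DMSO with CCL20 for no effect and DMSO without agonist for full effect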
EBI2 block – EBI2 (human) antagonism. inhibition, % at 5 µM. EBI2 beta-arrestin recruitment, luminescence, 7a,25-OHC stimulated. P32249. 360,000 compounds, 0.81% hits; in the data active means inhibition above about 38%;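 further: enzyme fragment complementation signal reports receptor beta-arrestin coupling in cells; 0% = agonist plus DMSO wells and 100% = wells without agonist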
APJ agonist – activates the human apelin receptor APJ. P35414. CHO-K1 APJ PathHunter beta-arrestin, luminescence; 0% DMSO wells, 100% apelin. activation, % at 20 µM. 330,000 compounds, 0.11% hits. AID 2520;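 active means activation more than six SD over the plate average, tested at 20 µM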;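 further: 0% = DMSO alone and 100% = apelin-13 at 10 nM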
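Test system: CHO-K1 APJ beta-arrestin complementation cell line | Compound: Single test compound dose, 20 µM final, 1% DMSO | Incubation: Compound 90 min 25 °C, reagent 1 h | Measured by: beta-gal luminescence | Read-out basis: APJ–arrestin association signal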
APJ antag – blocks the human apelin receptor APJ; P35414; AID 2521; 330,000 compounds, 0.32% hits; CHO-K1 APJ beta-arrestin complementation, luminescence; inhibition, % at 20 µM;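 active means inhibition above about 40% at 20 µM, limit read from the data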;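 further: cells challenged with 10 nM apelin-13 agonist together with compound; plate controls were apelin-13 plus DMSO wells for no effect and DMSO wells lacking apelin-13 for full effect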
EBI2 antag conf – confirmation of human EBI2 receptor antagonists. shares compounds with EBI2 block. EBI2 beta-arrestin luminescence, 7a,25-OHC antagonism. inhibition, % at 5 µM. 2,400 compounds, 29% hits;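 active means inhibition of at least 50%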
EBI2 agonist – EBI2 agonism counter-screen | activation, % at 5 µM | 2,400 tested, under 10 active | shares compounds with EBI2 block | EBI2-expressing cells, agonist mode, luminescence, 60 min; 0% vehicle, 100% 7α,25-dihydroxycholesterol control;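 active means activation of at least 50%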
bGal cs – beta-galactosidase inhibition counter-screen; shares compounds with EBI2 block; purified beta-galactosidase, luminescent Galacton Star, 15 min; inhibition, % at 5 µM; 2,400 compounds, 1% hits; AID 652176;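 active means replicate-average signal at least 3 plate SD below neutral wells, shown as high inhibition, flagging enzyme-inhibiting false positives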;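 further: 0% = DMSO wells with enzyme and 100% = wells lacking enzyme; higher means stronger loss of beta-gal luminescence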
Active calls of the source: *; / = not tested or not shown. Most compounds without a hit are left out; they make up all but 2.1% or so of the library.

SMILES	m5-HT2A agonist	CXCR6 block	CCR6 antag	EBI2 block	APJ agonist	APJ antag	EBI2 antag conf	EBI2 agonist	bGal cs
CCn1nnnc1SCC(=O)N1N=C(c2cccs2)CC1c1cccs1 (stereo unspecified)	-2	5	2	3	11	8	/	/	/
O=C(/C=C/c1ccc(F)cc1)c1ccc(N2CCOCC2)cc1	1	0	24	66*	-3	8	51*	2	2
Cc1ccc(CNC(=O)C2CCN(S(=O)(=O)N3CCC4(CC3)OCCO4)CC2)cc1	6	-4	14	45*	0	-3	15	0	-9
Cc1ccc(C(C)NC(=O)c2cc3cc(Br)ccc3oc2=N)cc1 (stereo unspecified)	3	-9	1	4	-2	-29	/	/	/
S=C1N(c2ccccc2)CN(C2CCCCC2)CN1c1ccccc1	2	-14	8	-8	-2	7	/	/	/
O=C1CCc2cc(S(=O)(=O)NCCc3ccc(Cl)cc3)cc3c2N1CC3	-6	4	0	-1	6	-62	/	/	/
COc1ccc(-n2c(Cc3cccn3C)nnc2SCC(=O)Nc2cc(Cl)ccc2OC)cc1	0	4	7	58*	-3	19	27	0	10
COc1ccc2nc(C)cc(SCC(=O)NNC(=O)COc3ccc(C)cc3)c2c1	-2	-2	-15	67*	-2	18	17	2	7
O=C(c1cc2ccccc2o1)N1CCN(C/C=C/c2ccccc2)CC1	-4	-4	8	86*	-4	-7	59*	0	-10
COc1cc2nc(CN3CCC(Cc4ccccc4)CC3)[nH]c(=O)c2cc1OC	3	4	14	46*	-5	-7	24	1	0
Cc1ccc(-c2nn(-c3ccccc3)cc2C=C2C(=O)CC(C)(C)CC2=O)cc1	0	-14	-26	53*	6	-15	52*	2	10
COc1ccccc1N1CCN(C(=O)COc2ccc(C)cc2Br)CC1	1	5	-20	50*	0	-8	16	-1	-11
O=C(Nc1ccc(O)cc1)c1ccc2c(c1)C(=O)N(Cc1ccccc1)C2=O	-6	-8	-1	57*	1	-24	22	1	9
COc1ccc(C2c3ccc(O)cc3Oc3ncn4nc(-c5cccnc5)nc4c32)cc1OC (stereo unspecified)	-1	13	13	81*	-2	5	55*	-1	9
COc1ccc(C(=O)/C=C2\C(=O)Nc3ccc(Br)cc32)cc1	0	36	21	78*	/	/	70*	0	-10
Oc1ccc(C2C[C@H]3CC[C@@H]2C3)cc1O (stereo partly specified)	-2	-14	-35	-5	-1	-21	/	/	/
C[C@@H]1CN([C@H](C)CO)C(=O)CCCn2cc(nn2)CO[C@H]1CN(C)C(=O)Nc1ccccc1F	1	0	/	-7	/	/	/	/	/
O=C(/C=C/c1ccccc1)N1CCN(c2c(Cl)cccc2[N+](=O)[O-])CC1	-5	-4	15	95*	-2	-2	91*	2	2
Cc1ccc(-c2nnc(/C=C/c3ccccc3)o2)cc1	3	0	12	49*	-1	-9	30	-1	-14
Cc1ccc(N2CCN(c3ccc(C)cc3)C2c2cccnc2)cc1	0	-10	19	68*	3	-22	28	0	-12
Cc1ccc2oc(C(=O)N3CCC(O)(c4cccc(C(F)(F)F)c4)CC3)c(C)c2c1	3	0	25	57*	-4	-6	44	-1	-5
CCOc1ccc2nc(N/C(N)=N/C(=S)Nc3ccc(OC)cc3)nc(C)c2c1	-2	16	18	44*	-1	-12	7	1	4
COC1C=CC(CNC(=O)c2cc3c(=O)n4cccc(C)c4nc3n2C)(OC)O1 (stereo unspecified)	1	25	13	49*	-2	-10	-8	2	6
CC(O)CNCc1ccc(Cl)cc1Cl (stereo unspecified)	2	7	22	14	-1	4	/	/	/
CN1CCN(C(=O)c2cc3ccccc3oc2=O)CC1	6	0	-8	-14	-5	-1	/	/	/
SMILES	m5-HT2A agonist	CXCR6 block	CCR6 antag	EBI2 block	APJ agonist	APJ antag	EBI2 antag conf	EBI2 agonist	bGal cs
CCOc1ncccc1C(=O)OCc1cc(=O)oc2c(C)c(C)ccc12	0	0	-4	9	/	/	/	/	/
O=C(c1ccc(Cl)cc1)N(c1ccccn1)C1CCCCC1	-2	-5	14	1	-3	11	/	/	/
CN(C)S(=O)(=O)N1CCN(CC(O)COc2ccc3cc(Br)ccc3c2)CC1 (stereo unspecified)	-3	-14	-7	85*	2	1	67*	1	9
COc1ccc(N(C(=O)Cn2nnc(-c3ccc(Cl)cc3)n2)C(C(=O)NCC2CCCO2)c2ccc(C)cc2)cc1 (stereo unspecified)	-1	-6	0	61*	-4	-5	22	-1	-7
O=C(NCC1CCCCC1)C12CN(Cc3ccccc3)CC1C(c1cccc([N+](=O)[O-])c1)=NO2 (stereo unspecified)	-3	11	22	8	-5	-37	/	/	/
COC(=O)c1ccc(NC(=S)N2CCN(Cc3ccccc3OC)CC2)cc1	0	-13	8	4	-4	-19	/	/	/
N/C(=N\OC(=O)c1ccc(Cl)c(Cl)c1)c1ccccn1	2	-15	-20	-19	10	-103	/	/	/
Cc1ccc(N(CC(=O)NCCSc2nc3ccccc3s2)S(=O)(=O)c2ccccc2)c(C)c1	-7	7	9	46*	-2	-2	14	0	2
CC1(C)C(=O)Nc2ccccc2N1C(=O)COC(=O)c1ccc(NC(N)=O)cc1	8	-6	4	-3	8	2	/	/	/
COc1ccccc1OCCCCn1c(C(C)O)nc2ccccc21 (stereo unspecified)	0	-3	7	-3	-1	16	/	/	/
COc1cc(/C=N/NC(=O)CSc2cc(C)c(Br)cc2C)ccc1O	-2	-20	-8	59*	3	-1	9	-1	-14
COc1ccc(CCC(=O)N2CCN(S(=O)(=O)c3ccc(OC(F)(F)F)cc3)CC2)cc1	0	5	5	54*	-1	-1	28	-1	-13
COc1cccc(NC(=O)CN(C)C(=O)CN2C(=O)NC3(CCCC3)C2=O)c1	-8	4	-2	-8	-5	24	/	/	/

Source: PubChem BioAssay (several laboratories)
